These results are taken from ChEMBL document CHEMBL2029222, “Synthesis and biological evaluation of a class of 5-benzylidene-2-phenyl-thiazolinones as potent 5-lipoxygenase inhibitors” (Bioorg Med Chem, 2012).

Data set [1] concerns U-937. Kind of data set: Cytotoxicity against human U937 cells assessed as cell viability after 48 hrs by WST-1 assay. The conditions noted are these: U-937, 48 h. The data set is classed as cell-based. In outline: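 U937 cells (10^4 per well, RPMI with 10% FCS, 37 °C, 5% CO2) treated with increasing compound concentrations for 48 h in 10% FCS; mitochondrial metabolic activity read by WST-1 kit protocol. IC50 for viability loss; at least three experiments, mean ± SE.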

Data set [2] deals with U-937. Kind of data set: Cytotoxicity against human U937 cells assessed as LDH leakage at 30 uM after 48 hrs by microplate reader assay relative to control. The note with it: u-937, 48 h. The data set is classed as cell-based.
Data set [3] deals with T1, Polyunsaturated fatty acid 5-lipoxygenase (Homo sapiens) (UniProt P09917).
T1 sequence (whole entry): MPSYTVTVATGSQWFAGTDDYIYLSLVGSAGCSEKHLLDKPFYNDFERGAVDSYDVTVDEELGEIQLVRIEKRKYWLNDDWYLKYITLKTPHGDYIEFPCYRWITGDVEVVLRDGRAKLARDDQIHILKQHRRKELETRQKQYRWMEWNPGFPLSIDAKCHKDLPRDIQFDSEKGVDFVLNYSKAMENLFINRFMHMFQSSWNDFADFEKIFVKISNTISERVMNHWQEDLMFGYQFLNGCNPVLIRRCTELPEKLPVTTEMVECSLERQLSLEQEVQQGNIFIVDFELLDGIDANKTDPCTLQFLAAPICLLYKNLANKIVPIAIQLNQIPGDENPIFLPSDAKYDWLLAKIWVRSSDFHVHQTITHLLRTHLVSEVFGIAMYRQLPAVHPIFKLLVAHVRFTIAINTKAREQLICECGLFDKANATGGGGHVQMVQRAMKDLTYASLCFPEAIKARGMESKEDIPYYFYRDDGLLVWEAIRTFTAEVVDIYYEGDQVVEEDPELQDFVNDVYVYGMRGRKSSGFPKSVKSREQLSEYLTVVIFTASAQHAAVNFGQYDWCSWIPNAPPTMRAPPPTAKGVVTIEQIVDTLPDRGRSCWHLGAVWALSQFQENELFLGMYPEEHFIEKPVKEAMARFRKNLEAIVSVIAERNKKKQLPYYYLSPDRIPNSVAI
Kind of data set: Inhibition of 5-lipoxygenase in human polynuclear leukocytes assessed as residual activity at 1 uM preincubated for 15 mins measured after 10 mins by HPLC analysis relative to control. In kind it is cell-based. In short, it runs like this: (§1)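 Freshly isolated human PMNL (5 × 10^6 per mL PBS pH 7.4, 1 mg/mL glucose, 1 mM CaCl2) preincubated with compounds 15 min at 37 °C, then stimulated with A23187 (2.5 µM) plus AA (20 µM) for 10 min. Methanol stop, PGB1 internal standard; LTB4, all-trans isomers and 5-H(P)ETE per 10^6 cells by HPLC. n≥3, mean ± SE.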

In data set [4] the target is T1, Polyunsaturated fatty acid 5-lipoxygenase (Homo sapiens). Kind of data set: Inhibition of 5-lipoxygenase in cell free S100 freshly isolated human PMNL cells assessed as assessed as residual activity at 10 uM preincubated for 15 mins measured after 10 mins by HPLC analysis relative to control. In short, it runs like this: (§2)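 Human donor PMNL in PBS with 1 mM EDTA plus protease inhibitors, sonicated, spun 100,000g 70 min at 4 °C. S100 equivalent to 7.5 × 10^6 cells in PBS pH 7.4, 1 mM EDTA, 1 mM ATP; compound or DMSO 15 min at 4 °C, then 20 µM AA plus 2 mM CaCl2, 10 min at 37 °C. Methanol stop; products by HPLC; n≥3, mean ± SE.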

Data set [5] has the same target. The data set is described as follows: Inhibition of 5-lipoxygenase in cell free S100 freshly isolated human PMNL cells assessed as assessed as residual activity at 1 uM preincubated for 15 mins measured after 10 mins by HPLC analysis relative to control. In short, it runs like this:
as §2

The target is the same in data set [6]. Kind of data set: Inhibition of 5-lipoxygenase in human polynuclear leukocytes assessed as residual activity at 10 uM preincubated for 15 mins measured after 10 mins by HPLC analysis relative to control. In kind it is cell-based. In outline:
as §1

The target in data set [7] is T2, Polyunsaturated fatty acid 5-lipoxygenase (Homo sapiens, UniProt P09917).
T2 sequence (P09917 whole entry): T1 sequence (whole entry)
The data set is described as follows: Inhibition of 5-lipoxygenase in human polynuclear leukocytes assessed as inhibition of A23187-stimulated 5-LO product formation preincubated for 15 mins measured after 10 mins by HPLC analysis. In kind it is cell-based.

Data set [8] has as its target T2, Polyunsaturated fatty acid 5-lipoxygenase. Kind of data set: Inhibition of 5-lipoxygenase in cell free S100 freshly isolated human PMNL cells assessed as inhibition of 5-LO product formation preincubated for 15 mins measured after 10 mins by HPLC analysis.

Regarding `COc1ccc(/C=C2\SC(c3ccc4ccccc4c3)=NC2=O)cc1`, in data set [1], the IC50 is above 30 µM. The Activity in data set [2] is given as 4.1%.

As to `CCCOc1ccc(/C=C2\SC(c3ccc(Cl)cc3)=NC2=O)cc1`, in data set [1], the IC50 was 21.1 µM. The Activity in data set [2] was determined as 48.9%.

Regarding `O=C1N=C(c2ccc(Cl)cc2)S/C1=C\c1ccc(Oc2ccccc2)cc1`, in data set [1], the IC50 was above 30 µM. In addition, in data set [2], the Activity came out at 12%.

`COc1ccc(/C=C2\SC(c3ccc(OC)cc3)=NC2=O)cc1`: the values for the Activity in data set [3] and in data set [4] were 21.4% and 38.8%, respectively.

As for `COc1ccc(/C=C2\SC(c3cccc(NC(=O)C45CC6CC(CC(C6)C4)C5)c3)=NC2=O)cc1`, the IC50 in data set [1] is above 30 µM. Moreover, the Activity in data set [2] turned out to be 8.4%.

In the case of `COc1ccc(/C=C2\SC(c3ccc(Cl)cc3)=NC2=O)c2ccccc12`, the IC50 in data set [1] was above 30 µM. In addition, the Activity in data set [2] was determined as 12.2%.

Take `COc1ccc(/C=C2\SC(c3ccc(N)cc3)=NC2=O)cc1`: the Activity in data set [5] stood at 37.2%; in data set [3], 72.9%.

Regarding `COc1ccc(C2=NC(=O)/C(=C/c3ccc(C)cc3)S2)cc1`, in data set [1], the concentration for half-maximal inhibition (IC50) was above 30 µM. The Activity in data set [2] turned out to be 15.8%.

As to `CC(=O)N(O)C/C=C/c1cccc(Oc2ccccc2)c1`, the IC50 in data set [1] was above 30 µM. Besides, the Activity in data set [6] was below 10%; in data set [2], 0.8%; in data set [4] it was below 10%.

Take `COc1ccc(/C=C2\SC(c3ccc(C)cc3)=NC2=O)cc1`: the IC50 in data set [1] was above 30 µM. Besides, the Activity in data set [2] was found to be 2.7%.

`COc1ccc(/C(C)=C2\SC(c3ccc(C)cc3)=NC2=O)cc1`: the IC50 in data set [1] worked out at 12.1 µM. Also, the Activity in data set [2] is 106%.

`COc1ccc(C2=NC(=O)/C(=C/c3cc4ccccc4[nH]3)S2)cc1`: the Activity in data set [6] amounted to 20.5%; in data set [4] it was 21.4%. Besides, the IC50 in data set [7] is 0.67 µM; in data set [8], 0.57 µM.
